# The source made the active and inactive calls. The rule behind the calls is not given here.
# Assays:
# [1] = Antiproliferative activity against tetracycline-treated human P493-6 cells expressing MYC assessed as inhibition of cell proliferation incubated for 96 hrs by cell titer glo assay; format: functional, cell-based; details: P493-6, 96 h
# Procedure, shortened: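 P493-6 cells (3000/well, RPMI) were seeded overnight at 37 °C, then given compounds at final 0.14–100 µM for 96 h. MYC-off cells were pretreated with 0.1 µg/mL tetracycline for 72 h. Read-out was CellTiter-Glo luminescence after equilibration to room temperature. IC50 was determined in high-MYC and MYC-off cells.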
# [2] = Induction of apoptosis in human P493-6 cells assessed as early apoptotic cells at 25 uM incubated for 24 hrs by Annexin V/PI staining based flow cytometry analysis (reference value: 2.52 %); format: functional
# MDA-MB-468 [3] = assay: Downregulation of E2F1 mRNA expression in human MDA-MB-468 cells at 25 uM incubated for 12 hrs by qRT-PCR analysis; format: functional, cell-based
# Procedure, shortened: (§1)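 Cells (500,000/well) were cultured with or without 25 µM for the indicated time. Total RNA was extracted with TRIzol and reverse-transcribed. qPCR used SYBR green with target-gene primers, reported as ΔΔCT.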
# MDA-MB-468 [4] = assay: Downregulation of CCNA2 mRNA expression in human MDA-MB-468 cells at 25 uM incubated for 12 hrs by qRT-PCR analysis; format: functional, cell-based; procedure, shortened: as §1
# P493-6 [5] = assay: Downregulation of CDC25A mRNA expression in human P493-6 cells at 25 uM incubated for 12 hrs by qRT-PCR analysis; format: functional, cell-based; procedure, shortened: as §1
# MCF7 = assay: Induction of apoptosis in human MCF7 cells cultured as 3D spheroids assessed as inhibition of cell growth incubated for 5 days; format: functional, cell-based; details: time 5.0 day
# Procedure, shortened: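 Cells plated at 4000 per well in low-attachment 24-well plates and grown in Mammocult medium for 48 h to form mammospheres. Spheres then exposed to 25 uM compound for 5 days, with untreated control wells. Read-out was imaging of the mammospheres formed.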
# P493-6 [6] = assay: Downregulation of CDK1 mRNA expression in human P493-6 cells at 25 uM incubated for 12 hrs by qRT-PCR analysis; format: functional, cell-based; procedure, shortened: as §1
# [7] = Toxicity in mouse implanted with human MDA-MB-468 cells assessed as change in body weight at 10 mg/kg, po; format: organism-based; details: in vivo
# MDA-MB-468 [8] = assay: Downregulation of CDC25A mRNA expression in human MDA-MB-468 cells at 25 uM incubated for 12 hrs by qRT-PCR analysis; format: functional, cell-based; procedure, shortened: as §1
# MDA-MB-468 [9] = assay: Antitumor activity against human MDA-MB-468 cells xenografted in mouse assessed as tumor growth inhibition at 10 mg/kg, po measured at 14 to 26 days by elliptical measurement method based caliper analysis; format: functional, organism-based; details: time 14-26 day
# [10] = Selectivity index, ratio of IC50 for antiproliferative activity against tetracycline-treated human P493-6 cells expressing MYC assessed as inhibition of cell proliferation to IC50 for antiproliferative activity against human P493-6 cells expressing MYC assessed as inhibition of cell proliferation; format: functional
# Procedure, shortened: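 MYC-off P493-6 cells obtained by 72 h pretreatment with 0.1 µg/mL tetracycline and compared with untreated MYC-high cells. Cells seeded at 3000 per 100 uL, held overnight at 37 °C, then treated at 0.14–100 uM final for 96 h. Viability read by CellTiter-Glo luminescence. IC50 values determined in both states and compared as a selectivity index.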
# [11] = target: Myc proto-oncogene protein (Homo sapiens) (UniProt P01106); assay: Binding affinity to MYC in human P493-6 cells assessed as induction of destabilization at 10 to 50 uM measured for 2 hr by CETSA analysis; format: cell-based; details: DESTABILISER, dose 10-50 µM
# Sequence of Myc proto-oncogene protein (Homo sapiens) (P01106 whole entry): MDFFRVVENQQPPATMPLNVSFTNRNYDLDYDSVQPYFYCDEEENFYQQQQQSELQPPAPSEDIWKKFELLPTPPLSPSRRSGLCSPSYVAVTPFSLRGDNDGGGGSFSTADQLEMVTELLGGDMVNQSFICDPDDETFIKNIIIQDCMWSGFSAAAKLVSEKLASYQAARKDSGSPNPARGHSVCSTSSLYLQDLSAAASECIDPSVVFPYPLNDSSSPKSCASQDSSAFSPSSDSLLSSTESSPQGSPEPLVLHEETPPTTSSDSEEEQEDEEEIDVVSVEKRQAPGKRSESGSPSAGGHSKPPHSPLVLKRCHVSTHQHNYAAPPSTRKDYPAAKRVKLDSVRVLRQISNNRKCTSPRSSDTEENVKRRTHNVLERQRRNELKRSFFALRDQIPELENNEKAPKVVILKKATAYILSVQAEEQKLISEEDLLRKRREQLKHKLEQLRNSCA
# P493-6 [12] = assay: Induction of apoptosis in human P493-6 cells assessed as effect on PARP level at 50 uM incubated for 24 hrs
# MDA-MB-468 [13] = assay: Downregulation of CDC25A mRNA expression in human MDA-MB-468 cells at 25 uM incubated at 48 hrs by qRT-PCR analysis; format: functional, cell-based; procedure, shortened: as §1
smiles,measurement,setting,value
N#Cc1cc2c(-c3ccc(Cl)cc3)nn(-c3ccccc3)c2[nH]c1=O,IC50,[1],58.9 µM
same,Activity,[2],3.1%
same,Activity,MDA-MB-468 [3],Active
same,Activity,MDA-MB-468 [4],Active
same,Activity,P493-6 [5],Active
same,Activity,MCF7,Active
same,Activity,P493-6 [6],Active
same,Activity,[7],Non-toxic
same,Activity,MDA-MB-468 [8],Active
same,TGI,MDA-MB-468 [9],Active
same,Ratio IC50,[10],3.9
same,Activity,[11],Active
same,Activity,P493-6 [12],Active
same,Activity,MDA-MB-468 [13],Active

# From ChEMBL document CHEMBL6115033, “Discovery of a Pyrazolopyridinone-Based MYC Inhibitor That Selectively Engages Intracellular c-MYC and Disrupts MYC-MAX Heterodimerization” (J Med Chem, 2025)
